Test results reported in ChEMBL document CHEMBL5620388, “Quinolone analogues of benzothiazinone: Synthesis, antitubercular structure-activity relationship and ADME profiling” (Eur J Med Chem, 2023).
Converted amounts (≈) assume the structure as drawn.

Assays:
Assay type in all cases: functional
[1] = system: Mycobacterium tuberculosis; experiment: Antitubercular activity against moxifloxacin-resistant Mycobacterium tuberculosis assessed as reduction in bacterial growth incubated for 14 days; settings: 336 h, time 14 day
Method in brief: (§1)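 Strains were H37Rv, the fluoroquinolone-resistant GyrA G88C mutant, and the dprE1 P116S and C387S mutants. All were cultured in standard Middlebrook 7H9 with ADC supplement.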

[2] = system: Mycobacterium tuberculosis; experiment: Antitubercular activity against Mycobacterium tuberculosis harboring DprE1 p116S mutant assessed as reduction in bacterial growth incubated for 14 days; settings: time 14 day; method in brief: as §1
[3] = system: Mycobacterium tuberculosis; experiment: Antitubercular activity against Mycobacterium tuberculosis harboring DprE1 C387S mutant assessed as reduction in bacterial growth incubated for 14 days; settings: time 14 day; method in brief: as §1

| SMILES | MIC90 [1] | MIC90 [2] | MIC90 [3] |
| --- | --- | --- | --- |
| O=C(NCCc1ccc(Cl)cc1)c1c[nH]c2c([N+](=O)[O-])cc(C(F)(F)F)cc2c1=O | 1.9 µM (≈ 0.836 µg/mL) | 17 µM (≈ 7.48 µg/mL) | 44.8 µM (≈ 19.7 µg/mL) |
| O=C(NCCc1ccc(F)cc1)c1c[nH]c2c([N+](=O)[O-])cc(C(F)(F)F)cc2c1=O | 1.9 µM (≈ 0.804 µg/mL) | 1 µM (≈ 0.423 µg/mL) | >62 µM |
| O=C(NCCc1ccc(C(F)(F)F)cc1)c1c[nH]c2c([N+](=O)[O-])cc(C(F)(F)F)cc2c1=O | 0.9 µM (≈ 0.426 µg/mL) | 0.5 µM (≈ 0.237 µg/mL) | 54.2 µM (≈ 25.7 µg/mL) |
| COc1c(N2C[C@@H]3CCCN[C@@H]3C2)c(F)cc2c(=O)c(C(=O)O)cn(C3CC3)c12 [MOXIFLOXACIN] | 6.3 µM (≈ 2.53 µg/mL) | 0.1 µM (≈ 0.0401 µg/mL) | 0.05 µM (≈ 0.0201 µg/mL) |
| NNC(=O)c1ccncc1 [ISONIAZID] | 3.6 µM (≈ 0.494 µg/mL) | 2 µM (≈ 0.274 µg/mL) | 3.3 µM (≈ 0.453 µg/mL) |
